Source: article PMC9519467 (Bioactive Materials, 2022)

How the values were obtained:
4T1 tumor-bearing mice [1] = experiment: In vivo biodistribution after tail vein injection; design: species or system BALB/c mice; conditions: 1–24 h
Summary of the method: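 Female BALB/c mice (4–6 weeks, 18–20 g) received 5 × 10^5 4T1 cells subcutaneously in the right flank and were grouped once tumors reached about 100 mm3. Test compound (100 μL, 2.845 mg/mL in PBS) was injected into the tail vein; free P18 in 10% DMSO/PBS served as comparator. P18 fluorescence was imaged by IVIS under isoflurane at 1, 3, 6, 9, 12 and 24 h. Mean tumor-site intensity was computed, and excised organs and tumor were imaged at 24 h.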

4T1 tumor-bearing mice [2] = experiment: Tumor retention after intratumoral injection; format: in vivo, BALB/c mice; conditions: observed 6–120 h
Summary of the method: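 4T1 flank tumors were raised in female BALB/c mice, and test compound or free P18 solution (10 μL) was injected into the tumor. Fluorescence was imaged by IVIS under isoflurane at 6, 12, 24, 48, 72, 96 and 120 h, and tumor intensity was quantified. In a separate pair of groups, the MMP-2 inhibitor Ilomastat (8 mg/kg) was injected into the tumor 15 min before the test compound, compared with no inhibitor. Tumor fluorescence was imaged at serial time points.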

4T1 tumor-bearing mice [3] = experiment: In vivo photothermal effect; design: species or system BALB/c mice; conditions: 6 h after tail vein injection, 660 nm, 0.5 W/cm^2, 6 min
Summary of the method: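 The 4T1 model was female BALB/c mice with subcutaneous flank tumors, in two groups. One group got test compound i.v. (100 μL, 2.845 mg/mL in PBS); the comparator group got free P18 solution (100 μL) under the same conditions. Infrared thermal camera images and tumor temperature curves were recorded during irradiation.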

- fluorescence signal at the tumor site (4T1 tumor-bearing mice [1]): barely detectable
- course of tumor fluorescence intensity post i.t. injection (4T1 tumor-bearing mice [2]): decreased gradually until 120 h
Substance: Purpurin 18 [P18]
- temperature of the tumor under laser irradiation (4T1 tumor-bearing mice [3]): 41 °C
